Assay results from ChEMBL document CHEMBL1137220, “2-(2-(dimethylaminomethyl)phenoxy)-5-iodophenylamine: an improved serotonin transporter imaging agent” (J Med Chem, 2004).

Assays:
[1] = Regional brain distribution in rat cortex was determined after 120 min of intravenous administration of the compound; [125I]- is used as radioactive isotope; assay type: ADME; conditions: in vivo, 2 h
How it was run: (§1)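 Rats, three per group, injected with 10 μCi tracer in 0.2 mL saline via the femoral vein under ether anesthesia and killed by cardiac excision at the stated time. Cortex (frontal plus occipital), striatum, hippocampus, cerebellum and hypothalamus were dissected, weighed and gamma-counted. Values are % dose/g, calculated by comparison with counts of a 100-fold diluted aliquot of the injected dose.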

[2] = Regional brain distribution in rat striatum was determined after 2 min of intravenous administration of the compound; [125I]- is used as radioactive isotope; assay type: ADME, tissue-based; conditions: in vivo; how it was run: as §1
[3] = Regional brain distribution in rat cortex was determined after 24-hours of intravenous administration of the compound; [125I]- is used as radioactive isotope; assay type: ADME; conditions: in vivo; how it was run: as §1
[4] = Distribution ratio in striatum and cerebellum was determined after 30 min of intravenous administration of the compound; [125I]- is used as radioactive isotope; assay type: ADME, tissue-based; conditions: rat, 0.5 h
How it was run: (§2)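 Rats, three per group, given 10 μCi tracer in 0.2 mL saline into the femoral vein under ether anesthesia, then killed by cardiac excision at the stated time. Brain regions were dissected, weighed and counted. Percent dose/g was calculated against a 1% diluted aliquot of the injected dose. The ratio is (region − cerebellum)/cerebellum on a % dose/g basis, with cerebellum as background.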

[5] = Distribution ratio in striatum and cerebellum was determined after 240 min of intravenous administration of the compound; [125I]- is used as radioactive isotope; assay type: ADME, tissue-based; conditions: rat, 4 h; how it was run: as §2
[6] = Distribution ratio in hippocampus and cerebellum was determined after 2 min of intravenous administration of the compound; [125I]- is used as radioactive isotope; assay type: ADME, tissue-based; conditions: rat
How it was run: (§3)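 After femoral-vein injection of 10 μCi [¹²⁵I] tracer in 0.2 mL saline under ether anaesthesia (three rats per group), brain regions were dissected, weighed and counted: cortex (frontal plus occipital), hippocampus, hypothalamus and cerebellum. %dose/g was calculated against a diluted injected-dose standard. Ratio = (region − cerebellum)/cerebellum on a %dose/g basis, with cerebellum as the background region.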

[7] = Distribution ratio in hippocampus and cerebellum was determined after 6 hrs of intravenous administration of the compound; [125I]- is used as radioactive isotope; assay type: ADME, tissue-based; conditions: rat; how it was run: as §3
[8] = Regional brain distribution in rat striatum was determined after 30 min of intravenous administration of the compound; [125I]- is used as radioactive isotope; assay type: ADME, tissue-based; conditions: in vivo, 0.5 h; how it was run: as §1
[9] = Distribution ratio in striatum and cerebellum was determined after 11 hrs of intravenous administration of the compound; [125I]- is used as radioactive isotope; assay type: ADME, tissue-based; conditions: rat; how it was run: as §2
[10] = Distribution ratio in hippocampus and cerebellum was determined after 30 min of intravenous administration of the compound; [125I]- is used as radioactive isotope; assay type: ADME, tissue-based; conditions: rat, 0.5 h; how it was run: as §3
[11] = Distribution ratio in hypothalamus and cerebellum was determined after 6 hours of intravenous administration of the compound; [125I]- is used as radioactive isotope; assay type: ADME, tissue-based; conditions: rat; how it was run: as §2
[12] = Regional brain distribution in rat cerebellum was determined after 240 min of intravenous administration of the compound; [125I]- is used as radioactive isotope; assay type: ADME, tissue-based; conditions: in vivo, 4 h; how it was run: as §1
[13] = Regional brain distribution in rat cerebellum was determined after 6 hours of intravenous administration of the compound; [125I]- is used as radioactive isotope; assay type: ADME, tissue-based; conditions: in vivo; how it was run: as §1
[14] = Distribution ratio in cortex and cerebellum was determined after 30 min of intravenous administration of the compound; [125I]- is used as radioactive isotope; assay type: ADME, tissue-based; conditions: rat, 0.5 h; how it was run: as §3
[15] = Regional brain distribution in rat hippocampus was determined after 2 min of intravenous administration of the compound; [125I]- is used as radioactive isotope; assay type: ADME, tissue-based; conditions: in vivo; how it was run: as §1
[16] = Regional brain distribution in rat cerebellum was determined after 11 hours of intravenous administration of the compound; [125I]- is used as radioactive isotope; assay type: ADME, tissue-based; conditions: in vivo; how it was run: as §1
[17] = Regional brain distribution in rat cerebellum was determined after 24 hours of intravenous administration of the compound; [125I]- is used as radioactive isotope; assay type: ADME, tissue-based; conditions: in vivo; how it was run: as §1
[18] = Regional brain distribution in rat hippocampus was determined after 24 hours of intravenous administration of the compound; [125I]- is used as radioactive isotope; assay type: ADME, tissue-based; conditions: in vivo; how it was run: as §1
[19] = Regional brain distribution in rat hypothalamus was determined after 24 hours of intravenous administration of the compound; [125I]- is used as radioactive isotope; assay type: ADME, tissue-based; conditions: in vivo; how it was run: as §1
[20] = Biodistribution in rat lung was determined after 2 min of intravenous administration of the compound; [125I]- is used as radioactive isotope; assay type: ADME, organism-based; conditions: in vivo
How it was run: (§4)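 Rats under ether anesthesia, three per group, received 10 μCi tracer in 0.2 mL saline into the femoral vein. They were killed by cardiac excision under ether at each time point. Organs were removed, weighed and counted. Percent dose per organ was calculated against a 1%-of-injected-dose standard counted at the same time.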

[21] = Biodistribution in rat skin was determined after 2 min of intravenous administration of the compound; [125I]- is used as radioactive isotope; assay type: ADME, organism-based, Zone of skin; conditions: in vivo
How it was run: (§5)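 Rats, three per group, under ether anaesthesia, received 10 μCi of [¹²⁵I]-labelled tracer in 0.2 mL saline into the femoral vein. They were killed by cardiac excision under ether at each time point. Organs were removed, weighed and counted. Percent dose per organ was calculated against counts of a 1% aliquot of the injected dose (100-fold diluted) counted at the same time.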

[22] = Biodistribution in rat blood was determined after 60 min of intravenous administration of the compound; [125I]- is used as radioactive isotope; assay type: ADME, organism-based; conditions: in vivo, 1 h; how it was run: as §4
[23] = Biodistribution in rat heart was determined after 60 min of intravenous administration of the compound; [125I]- is used as radioactive isotope; assay type: ADME, organism-based; conditions: in vivo, 1 h; how it was run: as §4
[24] = Biodistribution in rat lung was determined after 6 hours of intravenous administration of the compound; [125I]- is used as radioactive isotope; assay type: ADME, organism-based; conditions: in vivo; how it was run: as §4
[25] = Biodistribution in rat muscle was determined after 2 min of intravenous administration of the compound; [125I]- is used as radioactive isotope; assay type: ADME, organism-based, Muscle tissue; conditions: in vivo; how it was run: as §5
[26] = Biodistribution in rat skin was determined after 240 min of intravenous administration of the compound; [125I]- is used as radioactive isotope; assay type: ADME, organism-based, Zone of skin; conditions: in vivo, 4 h; how it was run: as §5
[27] = Biodistribution in rat spleen was determined after 240 min of intravenous administration of the compound; [125I]- is used as radioactive isotope; assay type: ADME, organism-based; conditions: in vivo, 4 h; how it was run: as §5
[28] = Biodistribution in rat kidney was determined after 60 min of intravenous administration of the compound; [125I]- is used as radioactive isotope; assay type: ADME, organism-based; conditions: in vivo, 1 h; how it was run: as §4
[29] = Biodistribution in rat lung was determined after 11 hours of intravenous administration of the compound; [125I]- is used as radioactive isotope; assay type: ADME, organism-based; conditions: in vivo; how it was run: as §4
[30] = Biodistribution in rat lung was determined after 24 hours of intravenous administration of the compound; [125I]- is used as radioactive isotope; assay type: ADME, organism-based; conditions: in vivo; how it was run: as §4
[31] = Biodistribution in rat kidney was determined after 6 hours of intravenous administration of the compound; [125I]- is used as radioactive isotope; assay type: ADME, organism-based; conditions: in vivo; how it was run: as §4
[32] = Biodistribution in rat liver was determined after 24 hours of intravenous administration of the compound; [125I]- is used as radioactive isotope; assay type: ADME, organism-based; conditions: in vivo; how it was run: as §4
[33] = Biodistribution in rat kidney was determined after 24 hours of intravenous administration of the compound; [125I]- is used as radioactive isotope; assay type: ADME, organism-based; conditions: in vivo; how it was run: as §4
[34] = Biodistribution in rat muscle was determined after 24 hours of intravenous administration of the compound; [125I]- is used as radioactive isotope; assay type: ADME, organism-based, Muscle tissue; conditions: in vivo; how it was run: as §5

**Q.** What does the source list for CN(C)Cc1ccccc1Oc1ccc(I)cc1N?
**A.** Dose/g [1]: 0.51%; Dose/g [2]: 0.77%; Dose/g [3]: 0.004%; Dose/g [4]: 0.83%; Dose/g [5]: 3.11%; Dose/g [6]: 0.13%; Dose/g [7]: 1.21%; Dose/g [8]: 1.16%; Dose/g [9]: 0.14%; Dose/g [10]: 0.68%; Dose/g [11]: 2.64%; Dose/g [12]: 0.06%; Dose/g [13]: 0.027%; Dose/g [14]: 0.96%; Dose/g [15]: 0.86%; Dose/g [16]: 0.01%; Dose/g [17]: 0.0049%; Dose/g [18]: 0.004%; Dose/g [19]: 0.006%; Dose [20]: 17.2%; Dose [21]: 4.45%; Dose [22]: 3.89%; Dose [23]: 0.2%; Dose [24]: 0.25%; Dose [25]: 25.9%; Dose [26]: 12.6%; Dose [27]: 0.13%; Dose [28]: 1.67%; Dose [29]: 0.16%; Dose [30]: 0.04%; Dose [31]: 0.55%; Dose [32]: 1.83%; Dose [33]: 0.17%; Dose [34]: 1.13%
